# Experimental data: ChEMBL document CHEMBL1177862, “Novel effects of glycyrrhetinic acid on the central nervous system tumorigenic progenitor cells: induction of actin disruption and tumor cell-selective toxicity” (Eur J Med Chem, 2010); call rule not given here
# pIC50: −log10 of the molar value. Structures can show the parent of a compound that is named as a salt.
# Key:
# [1] = Antiproliferative activity against mouse SFME cells after 24 hrs by MTT assay; assay type: cell-based
# Procedure, shortened: (§1)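 Cells were kept in DME/F-12 with insulin, transferrin and EGF on fibronectin-coated dishes at 37 C in 20% O2/5% CO2. They were seeded at 1 x 10^4 cells/well and dosed at half confluency for 24 h. Cell number was read by MTT. Runs were in triplicate, repeated at least three times, as mean SD. IC50 was derived from concentration-response data.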
# [2] = Antiproliferative activity against mouse r/m HM-SFME-1 cells after 24 hrs by MTT assay; assay type: functional, cell-based; procedure, shortened: as §1
# [3] = Induction of F-actin disruption in mouse SFME cells assessed as F-actin extension at IC50 after 8 hrs by confocal laser scanning microscopy; assay type: functional, cell-based
# Procedure, shortened: (§2)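 After 8 h treatment, cells were fixed in 3.7% formaldehyde/PBS and permeabilized with 0.1% Triton X-100. F-actin was labeled with rhodamine-phalloidin. Slides were mounted in anti-fade medium and imaged by confocal laser scanning or fluorescence microscopy for peripheral F-actin extensions and lamellipodia.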
# [4] = Induction of F-actin disruption in mouse r/m HM-SFME-1 cells assessed as disappearance of F-actin extension at IC50 after 8 hrs by confocal laser scanning microscopy; assay type: functional, cell-based; procedure, shortened: as §2
# [5] = Down regulation of beta-actin protein expression in mouse SFME cells at IC50 after 8 hrs by Western blotting; assay type: functional, cell-based
# Procedure, shortened: (§3)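 They were run on SDS-PAGE, blotted to nitrocellulose and probed with mouse monoclonal anti-beta-actin, then AP-conjugated anti-mouse IgG1. GAPDH was the loading control. Bands were quantified by densitometry. Values are from at least 3 experiments, Student's t-test.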
# [6] = Antiproliferative activity against mouse r/m HM-SFME-1 cells at 10 uM after 24 hrs by MTT assay; assay type: functional; procedure, shortened: as §1
# [7] = Down regulation of beta-actin protein expression in mouse r/m HM-SFME-1 cells at IC50 after 8 hrs by Western blotting; assay type: functional, cell-based; procedure, shortened: as §3
Structure (SMILES),pIC50 [1],pIC50 [2],IC50 [3],IC50 [4],IC50 [5],inhibition at 10 µM [6],IC50 [7]
Nc1ccn([C@@H]2O[C@H](CO)[C@@H](O)[C@@H]2O)c(=O)n1 [CYTARABINE],6.10,4.48,–,–,–,–,–
COc1cccc2c1C(=O)c1c(O)c3c(c(O)c1C2=O)C[C@@](O)(C(=O)CO)C[C@@H]3O[C@H]1C[C@H](N)[C@H](O)[C@H](C)O1 [DOXORUBICIN HYDROCHLORIDE],6.10,4.19,–,–,–,–,–
CC1(C)[C@@H](O)CC[C@]2(C)[C@H]3C(=O)C=C4[C@@H]5C[C@@](C)(C(=O)O)CC[C@]5(C)CC[C@@]4(C)[C@]3(C)CC[C@@H]12 [ENOXOLONE],4.74,5.14,Not Active,Active,Not Active,> 80%,Active
COc1cc([C@@H]2c3cc4c(cc3[C@@H](O[C@@H]3O[C@@H]5CO[C@@H](C)O[C@H]5[C@H](O)[C@H]3O)[C@H]3COC(=O)[C@H]23)OCO4)cc(OC)c1O [ETOPOSIDE],6.30,5.05,–,–,–,–,–
O=c1[nH]cc(F)c(=O)[nH]1 [FLUOROURACIL],5.49,4.31,–,–,–,–,–
